pIC50: −log10 of the molar value.
Legend:
[1] = Ratio of IC50 for compound to IC50 for pentamidine for rat L6 cells; assay type: cell-based; conditions: read-out: Ratio IC50
[2] = tested on: Trypanosoma brucei rhodesiense; experiment: Antitrypanosomal activity against Trypanosoma brucei rhodesiense STIB900 after 72 hrs using alamar blue staining by microplate fluorometric analysis; assay type: functional, organism-based; conditions: STIB900, 72 h
Method in brief: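 STIB 900 trypanosome suspension with serial drug dilutions, 37 °C, 5% CO₂, 72 h; Alamar Blue added and incubation continued 2–4 h. Two independent runs, each in duplicate.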

L6 = experiment: Cytotoxicity against rat L6 cells after 72 hrs by alamar blue staining-based microplate fluorometric analysis; assay type: cell-based; conditions: L6, 72 h
[3] = Selectivity index, ratio of IC50 for Trypanosoma brucei rhodesiense STIB900 to IC50 for Plasmodium falciparum K1; assay type: functional
Plasmodium falciparum [4] = experiment: Antiplasmodial activity against Plasmodium falciparum K1 infected in human red blood cells assessed as [3H]hypoxanthine incorporation after 48 hrs by liquid scintillation counting; assay type: functional, organism-based
Nucleic Acid = experiment: Binding affinity to poly(dA-dT) DNA assessed as change in melting temperature at compound/polynucleotide ratio 0.3 in MES10 buffer by spectrophotometry; assay type: nucleic-acid assay
Plasmodium falciparum [5] = experiment: Ratio of IC50 for pentamidine to IC50 for compound for Plasmodium falciparum K1; assay type: functional

Row | pIC50 [2] | pIC50 (Plasmodium falciparum [4]) | ΔTm (Nucleic Acid) [°C] | SMILES | selectivity ratio [1] | pIC50 (L6) | Ratio IC50 [3] | Ratio IC50 (Plasmodium falciparum [5])
1 | 6.77 | 7.57 | 1.1 | N=C(N)Nc1ccc(Oc2cccc(Oc3ccc(NC(=N)N)cc3)c2)cc1 | 5 | 4.97 | 6.3 | 
2 | 4.08 | 5.33 | 0 | N=C(Nc1ccc(Oc2cccc(Oc3ccc(NC(=N)c4ccc(-c5ccccc5)cc4)cc3)c2)cc1)c1ccc(-c2ccccc2)cc1 | 4.3 | 5.04 | 17 | 
3 | 6.82 | 7.58 | 2.1 | N=C(N)Nc1ccc(Oc2ccc(Oc3ccc(NC(=N)N)cc3)cc2)cc1 | 5.5 | 4.94 | 5.7 | 
4 | 6.80 | 7.76 | 0 | CC(C)/N=C(\N)Nc1ccc(Oc2ccc(Oc3ccc(N/C(N)=N/C(C)C)cc3)cc2)cc1.Cl.Cl | 9.3 | 4.71 | 9.3 | 2.7
5 | 6.37 | 6.59 | 2.1 | N=C(Nc1ccc(Oc2ccc(Oc3ccc(NC(=N)C4CCCCC4)cc3)cc2)cc1)C1CCCCC1 | 1.5 | 5.51 | 1.6 | 
6 | 6.40 | 7.22 | 0 | CC(C)(C)c1ccc(C(=N)Nc2ccc(Oc3ccc(Oc4ccc(NC(=N)c5ccc(C(C)(C)C)cc5)cc4)cc3)cc2)cc1 | 0.71 | 5.82 | 6.7 | 
7 | 6.06 | 7.15 | 5 | N=C(Nc1ccc(Oc2ccc(Oc3ccc(NC(=N)c4ccccc4)cc3)cc2)cc1)c1ccccc1 | 1.3 | 5.55 | 12.1 | 
8 | 6.40 | 6.51 | 0 | N=C(Nc1ccc(Oc2cccc(Oc3ccc(NC(=N)C4CCCCC4)cc3)c2)cc1)C1CCCCC1 | 1.9 | 5.41 | 1.3 | 
9 | 5.98 | 6.60 | 2 | N=C(Nc1ccc(Oc2cccc(Oc3ccc(NC(=N)c4ccccc4)cc3)c2)cc1)c1ccccc1 | 0.43 | 6.05 | 4.2 | 
10 | 5.56 | 6.20 | 0 | CC(C)(C)c1ccc(C(=N)Nc2ccc(Oc3cccc(Oc4ccc(NC(=N)c5ccc(C(C)(C)C)cc5)cc4)c3)cc2)cc1 | 39 | 4.09 | 4.4 | 
11 | 6.50 | 7.67 | 0.1 | C/N=C(\N)Nc1ccc(Oc2cccc(Oc3ccc(N/C(N)=N/C)cc3)c2)cc1.Cl.Cl | 22 | 4.34 | 14.8 | 2.2
12 | 6.81 | 7.85 | 0.8 | C/N=C(/N)Nc1ccc(Oc2ccc(Oc3ccc(N/C(N)=N/C)cc3)cc2)cc1.Cl.Cl | 27 | 4.24 | 11 | 3.3
13 | 6.21 | 7.20 | 0.1 | N=C(Nc1ccc(Oc2ccc(Oc3ccc(NC(=N)c4ccc(-c5ccccc5)cc4)cc3)cc2)cc1)c1ccc(-c2ccccc2)cc1 | 60 | < 3.92 | 9.6 | 
14 | 6.81 | 7.42 | 0 | CC(C)/N=C(\N)Nc1ccc(Oc2cccc(Oc3ccc(N/C(N)=N/C(C)C)cc3)c2)cc1.Cl.Cl | 39 | 4.09 | 4.1 | 1.2

Reference: ChEMBL document CHEMBL1914412, “Molecular modeling study and synthesis of novel dicationic flexible triaryl guanidines and imidamides as antiprotozoal agents” (Eur J Med Chem, 2011)
